Experimental data: ChEMBL document CHEMBL1145980, “Molecular modeling calculations of HIV-1 reverse transcriptase nonnucleoside inhibitors: correlation of binding energy with biological activity for novel 2-aryl-substituted benzimidazole analogues” (J Med Chem, 2003)

Target: Human immunodeficiency virus type 1 reverse transcriptase (Human immunodeficiency virus 1, UniProt Q72547)
Test: Inhibition of HIV-1 reverse transcriptase.
Outline: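 Antiviral activity measured in cells infected with the HIV-1-based vector pNLNgoMI/R-E. The vector expresses the murine cell-surface marker gene hsa from the nef reading frame, so vector-infected cells can be identified by that marker. Results are reported as EC50.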

| EC50 | SMILES |
| --- | --- |
| 400 nM | Fc1cccc(F)c1Cn1c(-c2c(F)cccc2F)nc2c(Cl)cccc21 |
| 370 nM | NC(=O)c1cccc2c1nc(-c1c(F)cccc1F)n2Cc1c(F)cccc1F |
| 50 nM | OCc1cccc2c1nc(-c1c(F)cccc1F)n2Cc1c(F)cccc1F |
| 80 nM | COc1cccc2c1nc(-c1c(F)cccc1F)n2Cc1c(F)cccc1F |
| 440 nM | Cc1cccc2c1nc(-c1c(F)cccc1F)n2Cc1c(F)cccc1F |
| 530 nM | Nc1cccc2c1nc(-c1c(F)cccc1F)n2Cc1c(F)cccc1F |
| 160 nM | Fc1cccc(F)c1Cn1c(-c2c(F)cccc2F)nc2c(CCl)cccc21 |
| 2400 nM | CNc1cccc2c1nc(-c1c(F)cccc1F)n2Cc1c(F)cccc1F |
| 60 nM | N#CCc1cccc2c1nc(-c1c(F)cccc1F)n2Cc1c(F)cccc1F |
| 45 nM | [N-]=[N+]=NCc1cccc2c1nc(-c1c(F)cccc1F)n2Cc1c(F)cccc1F |
| 6060 nM | Fc1cccc(F)c1Cn1c(-c2ccccc2)nc2ccccc21 |
| 60 nM | CC(=O)OCc1cccc2c1nc(-c1c(F)cccc1F)n2Cc1c(F)cccc1F |
| 450 nM | O=[N+]([O-])c1cccc2c1nc(-c1c(F)cccc1F)n2Cc1c(F)cccc1F |
| 1650 nM | CC(=O)Nc1cccc2c1nc(-c1c(F)cccc1F)n2Cc1c(F)cccc1F |
| 40 nM | CC(=O)N(C)c1cccc2c1nc(-c1c(F)cccc1F)n2Cc1c(F)cccc1F |
| 1700 nM | Fc1cccc(F)c1Cn1c(-c2c(F)cccc2F)nc2ccccc21 |
| 750 nM | Cc1cccc2c1nc(-c1c(F)cccc1F)n2Cc1ccccc1 |
| 2710 nM | COc1cccc(F)c1-c1nc2c(N)cccc2n1Cc1c(F)cccc1F |
| 100 nM | O=Cc1cccc2c1nc(-c1c(F)cccc1F)n2Cc1c(F)cccc1F |
| 1360 nM | NCc1cccc2c1nc(-c1c(F)cccc1F)n2Cc1c(F)cccc1F |
| 370 nM | Fc1cccc(F)c1Cn1c(-c2c(F)cccc2F)nc2c(Br)cccc21 |

| SMILES | EC50 |
| --- | --- |
| CCc1cccc2c1nc(-c1c(F)cccc1F)n2Cc1c(F)cccc1F | 820 nM |
